Assay results gathered from unrelated publications.
Compare with care: the assays were run in different laboratories.
ADRA1A: Alpha-1A adrenergic receptor (ADRA1A, Homo sapiens, UniProt P35348)
SQLE: Squalene monooxygenase (SQLE, Homo sapiens, UniProt Q14534)

Structure (SMILES)	target	test	quantity	value
O=C[C@H](O)[C@@H](O)[C@H](O)[C@H](O)COP(=O)(O)O	Hexokinase HKDC1 (Homo sapiens, UniProt Q2TB90)	enzyme activity, inhibitor, absorbance	Ki	> 1000 µM
CN(C)C(=O)c1cc2cnc(Nc3ccc(C(=O)NCCCCCCOc4cccc5c4C(=O)N(C4CCC(=O)NC4=O)C5=O)cc3)nc2n1C1CCCC1 (centres unmarked)	High affinity nerve growth factor receptor (NTRK1, Homo sapiens, UniProt P04629)	binding, competition with immobilised ligand	Kd	< 0.2 µM
Cc1cc(Oc2ncccc2CN2CCN(c3ccccc3C#N)CC2)ccc1-c1c(C)c(=O)[nH]c(=O)n1C	ADRA1A	ligand displacement, radioligand	Ki	1.21 µM
O=C(O)[C@H]1O[C@@H](Oc2cc3oc(-c4ccccc4)cc(=O)c3c(O)c2O)[C@H](O)[C@@H](O)[C@@H]1O	SQLE	enzyme activity, inhibitor	Ki	1.75 µM
Cc1ccc(N2CCN(Cc3cccnc3Oc3ccc(-c4c(C)c(=O)[nH]c(=O)n4C)c(C)c3)CC2)cc1C	ADRA1A	ligand displacement, radioligand	Ki	3.42 µM
Nc1ccn(C[C@@H](CO)OCP(=O)(O)O)c(=O)n1	Solute carrier family 22 member 6 (SLC22A6, Homo sapiens, UniProt Q4U2R8, S231A)	transporter uptake, inhibitor, fluorescence	IC50	344 µM
Cc1cc(Oc2ncccc2CN2CCN(C(c3ccccc3)c3ccccc3)CC2)ccc1-c1c(C)c(=O)[nH]c(=O)n1C	ADRA1A	ligand displacement, radioligand	Ki	0.885 µM
NC(=O)c1ccc[n+]([C@@H]2O[C@H](COP(=O)([O-])OP(=O)(O)OC[C@H]3O[C@@H](n4cnc5c(N)ncnc54)[C@H](O)[C@@H]3O)[C@@H](O)[C@H]2O)c1	Dihydrolipoyl dehydrogenase, mitochondrial (DLD, Homo sapiens, UniProt P09622, K430Q)	binding, SPR	Kd	1.14 µM
CC(=O)c1ccc2c(c1)N(CCCN1CCC(CCO)CC1)c1ccccc1S2	SQLE	enzyme activity, inhibitor	Ki	0.68 µM
CC(C)C[C@H](NC(=O)[C@H](Cc1ccccc1)NC(=O)c1cnccn1)B(O)O	ATP-dependent Clp protease proteolytic subunit, mitochondrial (CLPP, Homo sapiens, UniProt Q16740)	binding	Kd	45 µM
Cc1cc2nc3c(=O)[nH]c(=O)nc-3n(C[C@H](O)[C@H](O)[C@H](O)COP(=O)(O)OP(=O)(O)OC[C@H]3O[C@@H](n4cnc5c(N)ncnc54)[C@H](O)[C@@H]3O)c2cc1C	Dihydrolipoyl dehydrogenase, mitochondrial (DLD, Homo sapiens, UniProt P09622)	binding, SPR	Kd	1.27 µM
